Test results taken from ChEMBL document CHEMBL3734689, “Enzyme kinetics and inhibition of histone acetyltransferase KAT8” (Eur J Med Chem, 2015).
Activity calls are given as the source filed them. No cut-off for these calls is given here.

What was measured:
[1] = target: Histone acetyltransferase p300 (Homo sapiens) (UniProt Q09472); assay: Inhibition of human recombinant Histone acetyltransferase p300 catalytic domain (1284-1672 residues) using [3H]Acetyl-CoA and histone H3 substrate at 50 uM after 1 hr by liquid scintillation counting
Chain of Histone acetyltransferase p300 (Homo sapiens) (Q09472 whole entry, the tested form may be a part): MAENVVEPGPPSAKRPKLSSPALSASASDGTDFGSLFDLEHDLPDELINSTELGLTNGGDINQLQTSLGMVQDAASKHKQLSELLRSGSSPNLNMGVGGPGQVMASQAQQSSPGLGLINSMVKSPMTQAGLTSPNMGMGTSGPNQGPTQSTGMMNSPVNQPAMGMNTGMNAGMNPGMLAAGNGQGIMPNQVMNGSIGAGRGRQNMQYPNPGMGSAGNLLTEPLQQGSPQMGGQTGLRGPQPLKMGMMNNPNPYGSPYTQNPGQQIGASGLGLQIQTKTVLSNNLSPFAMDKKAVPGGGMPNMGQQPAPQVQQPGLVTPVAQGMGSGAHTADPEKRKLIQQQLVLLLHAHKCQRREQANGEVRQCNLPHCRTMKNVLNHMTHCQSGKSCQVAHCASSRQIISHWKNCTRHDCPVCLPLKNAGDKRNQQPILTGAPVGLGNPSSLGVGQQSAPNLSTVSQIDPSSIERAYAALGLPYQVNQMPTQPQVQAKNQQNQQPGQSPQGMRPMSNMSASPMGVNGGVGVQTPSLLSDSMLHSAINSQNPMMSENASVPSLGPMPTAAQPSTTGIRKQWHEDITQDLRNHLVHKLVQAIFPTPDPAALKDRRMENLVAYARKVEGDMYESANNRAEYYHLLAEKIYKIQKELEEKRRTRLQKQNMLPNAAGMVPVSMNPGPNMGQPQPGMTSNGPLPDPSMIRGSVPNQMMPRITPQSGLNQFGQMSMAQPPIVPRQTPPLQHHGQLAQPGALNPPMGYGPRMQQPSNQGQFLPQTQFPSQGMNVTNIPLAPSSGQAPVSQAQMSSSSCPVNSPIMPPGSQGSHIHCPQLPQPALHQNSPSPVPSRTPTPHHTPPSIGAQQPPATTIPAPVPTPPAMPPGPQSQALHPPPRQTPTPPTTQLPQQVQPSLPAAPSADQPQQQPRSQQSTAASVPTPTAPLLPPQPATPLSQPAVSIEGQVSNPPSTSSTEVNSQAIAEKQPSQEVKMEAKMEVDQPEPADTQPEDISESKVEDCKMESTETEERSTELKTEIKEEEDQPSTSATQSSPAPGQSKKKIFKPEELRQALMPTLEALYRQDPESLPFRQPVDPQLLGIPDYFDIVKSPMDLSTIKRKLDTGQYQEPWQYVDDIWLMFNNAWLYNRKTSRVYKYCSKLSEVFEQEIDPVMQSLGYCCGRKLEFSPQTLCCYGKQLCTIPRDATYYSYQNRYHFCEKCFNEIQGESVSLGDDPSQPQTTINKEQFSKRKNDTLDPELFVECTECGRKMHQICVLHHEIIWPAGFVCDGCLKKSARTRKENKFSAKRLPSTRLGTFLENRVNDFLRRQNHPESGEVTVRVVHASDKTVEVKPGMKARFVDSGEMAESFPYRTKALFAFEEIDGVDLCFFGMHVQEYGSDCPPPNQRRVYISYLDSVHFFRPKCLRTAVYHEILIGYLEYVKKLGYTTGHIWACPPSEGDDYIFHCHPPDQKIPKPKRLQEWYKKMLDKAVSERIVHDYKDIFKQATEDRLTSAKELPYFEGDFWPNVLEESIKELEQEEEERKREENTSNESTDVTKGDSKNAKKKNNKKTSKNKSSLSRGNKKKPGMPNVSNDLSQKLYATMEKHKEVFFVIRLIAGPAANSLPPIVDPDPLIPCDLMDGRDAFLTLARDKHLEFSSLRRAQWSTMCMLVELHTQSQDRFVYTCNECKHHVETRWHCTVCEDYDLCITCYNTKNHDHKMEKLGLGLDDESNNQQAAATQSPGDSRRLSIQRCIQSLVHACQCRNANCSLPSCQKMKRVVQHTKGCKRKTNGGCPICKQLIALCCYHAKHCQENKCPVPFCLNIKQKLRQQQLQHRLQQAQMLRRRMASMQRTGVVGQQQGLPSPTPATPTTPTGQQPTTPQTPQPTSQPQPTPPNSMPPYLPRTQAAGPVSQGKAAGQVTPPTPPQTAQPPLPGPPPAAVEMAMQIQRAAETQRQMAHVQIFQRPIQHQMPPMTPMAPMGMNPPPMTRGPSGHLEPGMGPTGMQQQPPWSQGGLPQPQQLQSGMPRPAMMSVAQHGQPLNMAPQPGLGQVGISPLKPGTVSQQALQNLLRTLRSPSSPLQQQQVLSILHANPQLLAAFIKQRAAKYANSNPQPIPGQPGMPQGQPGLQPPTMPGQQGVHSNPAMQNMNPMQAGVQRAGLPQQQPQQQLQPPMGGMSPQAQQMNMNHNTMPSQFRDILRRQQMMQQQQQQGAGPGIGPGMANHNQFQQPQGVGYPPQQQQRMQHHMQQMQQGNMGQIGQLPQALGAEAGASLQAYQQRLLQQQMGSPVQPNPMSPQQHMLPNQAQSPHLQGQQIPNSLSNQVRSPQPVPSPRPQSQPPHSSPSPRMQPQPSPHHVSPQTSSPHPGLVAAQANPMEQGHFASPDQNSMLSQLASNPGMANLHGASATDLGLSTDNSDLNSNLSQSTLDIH
Procedure, shortened: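 p300 activity was measured by radiolabel transfer to the histone substrate. Compounds were tested at a single 50 µM concentration, and the value is the percent inhibition.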

[2] = target: T1, Histone acetyltransferase KAT8 (Homo sapiens) (UniProt Q9H7Z6); assay: Inhibition of recombinant N-terminal His6-tagged KAT8 (unknown origin) expressed in Escherichia Coli BL21 DE3 cells assessed as reduction of Co A level using histone H4 substrate after 15 mins by CPM fluorescence assay
T1 sequence (whole entry): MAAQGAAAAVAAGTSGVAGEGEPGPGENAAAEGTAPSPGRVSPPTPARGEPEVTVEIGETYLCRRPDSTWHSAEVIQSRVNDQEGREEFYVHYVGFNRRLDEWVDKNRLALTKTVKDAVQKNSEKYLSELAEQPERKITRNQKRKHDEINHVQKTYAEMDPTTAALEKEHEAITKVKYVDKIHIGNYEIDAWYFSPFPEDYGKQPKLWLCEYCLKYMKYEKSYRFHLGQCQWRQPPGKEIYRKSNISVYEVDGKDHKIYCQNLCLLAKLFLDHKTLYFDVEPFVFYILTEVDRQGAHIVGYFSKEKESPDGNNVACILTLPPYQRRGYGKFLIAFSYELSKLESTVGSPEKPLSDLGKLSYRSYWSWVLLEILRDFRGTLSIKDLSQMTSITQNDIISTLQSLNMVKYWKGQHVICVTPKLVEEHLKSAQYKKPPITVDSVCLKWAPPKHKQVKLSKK

[3] = target: T1, Histone acetyltransferase KAT8 (Homo sapiens); assay: Inhibition of recombinant N-terminal His6-tagged KAT8 (unknown origin) expressed in Escherichia Coli BL21 DE3 cells assessed as reduction of Co A level using histone H4 substrate at 400 uM after 15 mins by CPM fluorescence assay
[4] = target: Histone acetyltransferase p300 (Homo sapiens) (UniProt Q09472); assay: Inhibition of human recombinant Histone acetyltransferase p300 catalytic domain (1284-1672 residues) using [3H]Acetyl-CoA and histone H3 substrate at 200 uM after 1 hr by liquid scintillation counting

Compound: CCCCCCCCCCCCCCCc1cccc(O)c1C(=O)O
- inhibition [1]: 97%

Compound: CCCCCc1ccc(O)c(C(=O)O)c1
- logIC50 [2]: > 2.8
- inhibition [3]: inactive
- inhibition [1]: inactive
- inhibition [4]: inactive

Compound: CC1=NN(c2ccc(C(=O)O)cc2)C(=O)/C1=C/c1ccc(-c2cc(C)c(C)cc2[N+](=O)[O-])o1
- logIC50 [2]: > 2.8
- inhibition [3]: inactive

Compound: CCCCCCCCCCc1cccc(O)c1C(=O)O
- logIC50 [2]: 2.09
- inhibition [3]: > 50%
- inhibition [1]: 88%

Compound: CCCCCCCCCCc1ccc(O)c(C(=O)O)c1
- logIC50 [2]: 2.28
- inhibition [3]: > 50%
- inhibition [1]: 95%

Compound: CCCCCc1cccc(O)c1C(=O)O
- logIC50 [2]: > 2.8
- inhibition [3]: inactive
- inhibition [1]: inactive
- inhibition [4]: inactive

Compound: CCCCCCCSCC(=O)c1ccccc1O
- logIC50 [2]: > 2.8
- inhibition [3]: inactive
- inhibition [1]: inactive
- inhibition [4]: inactive

Compound: O=C(O)c1c(O)cccc1CCCCCCCCCCCO
- logIC50 [2]: 2.72
- inhibition [3]: > 50%
- inhibition [1]: inactive
- inhibition [4]: inactive

Compound: CCCCCCCCCCCCCCCc1ccc(O)c(C(=O)O)c1
- logIC50 [2]: 2.42
- inhibition [3]: > 50%
- inhibition [1]: 85%

Compound: O=C(O)c1c(O)cccc1CCCCCO
- logIC50 [2]: > 2.8
- inhibition [3]: inactive
- inhibition [1]: inactive
- inhibition [4]: inactive
